Most compounds without a hit are left out; they make up all but 1.3% or so of the library.
CRFBP-R2 agonist: CRF-BP/CRF-R2 complex agonism; HEK293 CRF-R2/CRF-BP, calcium dye fluorescence (FLIPR); percent of saturating CRF peptide response; activation, % at 13.2 µM; 350,000 compounds, 0.46% hits; AID 588473;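 active = activation of at least 50%, plus an integration ratio under a set limit after plate pattern correction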
DDE Tn6 FP inh: inhibitors of Tn6 peptide binding to human fibrin DD(E). AID 720509. inhibition, % at 8.3 µM. Fibrin DD(E) TRITC-Tn6 fluorescence polarization displacement. 370,000 compounds, 0.21% hits;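 active = inhibition above a per-campaign cutoff: mean of compounds within control limits plus 3 SD, cut at about 15% in these data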
Target sequence (P02675 whole entry, looked up): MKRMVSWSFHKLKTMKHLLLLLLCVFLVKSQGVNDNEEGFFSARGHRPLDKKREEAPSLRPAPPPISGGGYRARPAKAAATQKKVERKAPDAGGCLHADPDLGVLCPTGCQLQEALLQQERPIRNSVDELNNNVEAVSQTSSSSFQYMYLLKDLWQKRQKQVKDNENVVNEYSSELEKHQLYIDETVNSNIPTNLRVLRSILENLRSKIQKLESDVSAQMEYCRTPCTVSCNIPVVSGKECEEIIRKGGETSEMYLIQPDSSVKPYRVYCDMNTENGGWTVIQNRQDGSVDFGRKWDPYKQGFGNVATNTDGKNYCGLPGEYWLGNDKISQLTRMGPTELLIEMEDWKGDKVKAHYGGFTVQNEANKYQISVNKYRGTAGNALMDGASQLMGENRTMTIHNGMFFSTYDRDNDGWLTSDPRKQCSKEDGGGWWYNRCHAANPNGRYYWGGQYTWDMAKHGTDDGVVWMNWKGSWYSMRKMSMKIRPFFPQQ
Tn7 DDE FP: disrupts Tn7 cyclic peptide binding to fibrin D-Dimer-E complex; inhibition, % at 8.3 µM; FP displacement of FITC-Tn7 peptide from fibrin DD(E); 0% = median of compound wells per plate; 370,000 compounds, 0.13% hits; P02675;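 active = inhibition above the mean of compounds falling within the control limits plus 3 SD of them, cut at about 14% in these data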
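system = human fibrin DD(E) protein | quantity = DD(E) 2 µM final | medium = Tris/NaCl/CaCl2 buffer, pH 7.8 | also added = labelled Tn7 tracer, 0.1 µM | compound dosing = single point at 8.3 µM | timing = compound with protein 10 min, then 3 h after probe, room temperature | signal = FP measurement | benchmarks = Aha-Tn7 high control | repeats = one replicate per compound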
CRFBP-R2 block: blocks CRF-induced signaling of the CRF-BP/CRF-R2 complex; HEK293 CRF-R2/CRF-BP, CRF-induced calcium fluorescence; inhibition, % at 11.8 µM; 350,000 compounds, 0.59% hits;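 active = inhibition of the ligand-induced calcium signal above about 50% at the single tested concentration, limit read from the data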
Hits are given with their value; i = inactive; nt = no result shown; ! = not active in a repeat.

SMILES	CRFBP-R2 agonist	DDE Tn6 FP inh	Tn7 DDE FP	CRFBP-R2 block
CCOc1ccc(-n2c(SCc3ccc(C#N)cc3)nnc2-c2ccco2)cc1	nt	i	i	nt
C=CCOC(=O)N[C@H](c1ccccc1)[C@H](C)/C=C/CC(=O)OC	nt	i	i	nt
COC(=O)[C@]12C[C@H](CC(=O)NCc3cccs3)C(=O)N(Cc3ccc(Cl)cc3Cl)C1=C[C@H](C1CCCC1)O[C@@H]2C	nt	i	i	nt
CCCNC(=O)c1ccc(CN2CCc3ccccc3C2)cc1	i	i	i	85
COc1ccc(/C=C/c2nc(-c3ccccc3)cc(=O)[nH]2)cc1	i	i	i	66
Nc1c(S(=O)(=O)c2ccccc2)c2nc3ccccc3nc2n1Cc1ccco1	65.4	i	i	i
COc1cc(S(=O)(=O)Nc2ccc(C)cc2)ccc1N=Cc1c(C)[nH]n(-c2ccc(C)cc2)c1=O	i	i	i	i
CCc1ccc[n+](-c2[nH]c(=O)sc2/C=N/NC([S-])=Nc2ccccc2)c1	85	i	i	i
C/C(=N\Nc1ccc([N+](=O)[O-])cc1)c1cc2ccccc2o1	53	i	i	i
CC(=O)N[C@@H]1C[C@@H]2O[C@@H](CO)CC[C@@H]2O[C@@H]1CCc1ccc(C#CC2(O)CCCC2)cc1	nt	i	i	nt
Cc1cc(C)nc(SCc2ccc(C(=O)NNC(=O)Nc3cccc(Cl)c3)cc2)n1	i	i	i	70
COc1cc(/C=C2\C(=O)N(c3ccc(NC(C)=O)cc3)N=C2c2ccccc2)ccc1O	i	i	i	68
C[C@@H]1OC(C2CCCCC2)N(C)[C@H]2C[C@H]3c4[nH]c5c(-c6ccc7c(c6)OCO7)cccc5c4CCN3C[C@@H]12 (stereo not given in full)	nt	i	i	nt
Cc1ccccc1Nc1nc(N)nc(COC(=O)c2cccc(S(=O)(=O)N(C)c3ccccc3)c2)n1	i	i	i	51
Cc1[nH]c2ccccc2c1/C=N/Nc1ccc([N+](=O)[O-])cc1	121	i	i	i
O=C(Nc1ccc(Cl)c(Cl)c1)Nc1ccccc1C(=O)O	i	i	i	59
O=C(CSc1nnnn1-c1ccc(Cl)cc1)Nc1cccnc1Cl	i	i	i	i
CSCCC(NC(=O)c1ccco1)C(=O)OC(C)C(=O)NC(=O)NC1CCCCC1 (stereo not given)	183.4	i	i	i
CCOc1ccc(NC(=O)/C(C#N)=C\c2ccc(N3CCCC3)c(C)c2)cc1	99	i	i	i
O=C(CCCOc1ccc(Cl)cc1)Nc1cccc(C(=O)O)c1	i	i	i	83.7
COc1ccccc1CNC(=O)N1CCC(c2nc3ccc(Cl)cc3[nH]2)CC1	nt	i	i	nt
COCCN1Cc2cccc(C(=O)Nc3cc(OC)ccc3OC)c2C1=O	60.5	i	i	i
Cc1cc(=O)n2[nH]c(-c3ccc(F)cc3)cc2n1	i	i	i	i
Cc1ccc(S(=O)(=O)c2c(N)n(Cc3ccco3)c3nc4ccccc4nc23)cc1C	i	i	i	i
S=C(NCCc1ccccc1)NCCc1ccccc1	i	i	i	i
SMILES	CRFBP-R2 agonist	DDE Tn6 FP inh	Tn7 DDE FP	CRFBP-R2 block
Brc1ccc(-c2nn3c(-c4ccccc4)nnc3s2)cc1	nt	i	i	nt
O=c1nc(-c2ccccc2)n(-c2ccc(Cl)cc2)[nH]1	91	i	i	i
CCOC(=O)C1(Cc2ccc(Cl)cc2)CCN(Cc2ccon2)CC1	i	i	i	i
CCCCN(C(=O)CSc1nnnn1C)c1c(N)n(Cc2ccccc2)c(=O)[nH]c1=O	i	i	i	i
CCn1cnc2c(Nc3cc(F)cc(F)c3)nc(C#N)nc21	i	i	i	i
O=c1c2ccccc2nc(-c2ccccc2Cl)n1O	i	i	i	i
O=C(C1CCCN1S(=O)(=O)c1ccc(Br)s1)N1CCN(c2ccccc2)CC1 (stereo not given)	nt	i	i	nt
Cc1cc(F)ccc1NCc1ccccc1[N+](=O)[O-]	i	i	i	i
CCN(CC)c1ccc(/C=C2\C(=N)N3N=C(CC(=O)N4CCOCC4)SC3=NC2=O)cc1	109.3	i	i	i
CC(C)(C)c1ccc(S(=O)(=O)N2CCCC2C(=O)N2CCc3ccccc3C2)cc1 (stereo not given)	nt	i	i	nt
COCCN1CCC(CO)C1 (stereo not given)	i	i	i	62.4
Cc1cc(C)c(O)c(C(=O)CC2CC(=O)NC(=O)C2)c1	nt	i	i	nt
CC(C(=O)Nc1ccc2c(c1)OCCO2)c1ccc([N+](=O)[O-])cc1 (stereo not given)	110	i	i	i
Cc1ccc(NC(=O)COC(=O)CCc2c[nH]c3ccccc23)c(C)c1	i	i	i	54.5
Cc1ccc(-c2nc3c(Cl)cc(Cl)cc3c(=O)n2O)cc1	66.0	i	i	i
COc1ccc(NS(=O)(=O)c2ccc(O)c(NC(=O)c3cc4c(C)nn(-c5ccc(F)cc5)c4s3)c2)cc1	93	nt	nt	i
O=C1CSc2ccc(C(=O)N3CCCC(C(=O)N4CCCC4)C3)cc2N1 (stereo not given)	nt	i	i	nt
O=C(Nc1cc(C(=O)Nc2ccccc2C(=O)O)cc(C(=O)Nc2ccccc2C(=O)O)c1)c1ccccc1	i	i	i	104
Cc1ccccc1CN1CCCCC(NC(=O)c2cccc(C(F)(F)F)c2)C1=O (stereo not given)	nt	i	i	nt
Cc1cccc(NC(=O)C2=C(O)c3ccccc3N(C)S2(=O)=O)c1	i	i	i	i
CCCCCCCCNC(=O)/C(C#N)=C/c1ccccc1[N+](=O)[O-]	62	i	i	i
CCC(C)c1ccc(C(C)NC(=S)NCc2ccc(F)cc2)cc1 (stereo not given)	i	i	i	i
CCOc1ccc(C2/C(=C(\O)c3ccc4c(c3)OCCO4)C(=O)C(=O)N2CCCN2CCOCC2)cc1 (stereo not given)	i	i	i	55.1
CCOC(=O)c1cccc(NS(=O)(=O)Cc2ccccc2)c1	i	i	i	149
CC1CCN(S(=O)(=O)c2ccc(Cl)cc2)CC1	i	i	i	i
SMILES	CRFBP-R2 agonist	DDE Tn6 FP inh	Tn7 DDE FP	CRFBP-R2 block
CN(C)c1ccc(/C=N/N(CCO)C2=NS(=O)(=O)c3ccccc32)cc1	139.8	i	i	i
COc1ccc(OC)c(NC(=O)c2cccc3c2C(=O)N(C2CCCCC2)C3)c1	i	i	i	i
COc1ccc(CNC(=O)CSc2nc3c([nH]2)c(=O)n(C)c(=O)n3C)cc1	nt	i	i	nt
CCN(CC)S(=O)(=O)c1ccc(Cl)c(NC(=O)c2ccccc2C)c1	i	i	i	i
Cc1c(Br)c([N+](=O)[O-])nn1CC(=O)NC1CCCCCC1	i	i	i	i
Clc1ccc([C@H]2OC[C@@]3(CNCCN4CCOCC4)CS[C@H](c4ccc(Cl)cc4)N23)cc1	nt	i	i	nt
N#Cc1c(C(F)(F)F)cc(-c2ccc(Cl)cc2)[nH]c1=O	i	i	i	62.6
c1ccc(CCNc2nc3ccccc3n3nnnc23)cc1	82.0	i	i	i
CN1c2ccccc2C(O)=C(C(=S)Nc2ccc(Cl)cc2)S1(=O)=O	i	i	i	59
CCCc1ccc(C(C)NC(=S)NCc2ccc(F)cc2)cc1 (stereo not given)	53	i	i	i

Screening data as filed in PubChem BioAssay.
